From PubChem BioAssay come the findings set out here.

Structures are written as SMILES. Calls of active or inactive are those of the source.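 The calls were made as follows: active = duplicate-averaged activation above buffer control mean plus 5 SD of those controls; inactive = the rest.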

The nature of this assay: nonspecific flux increase, KCNQ1-free cells – parental CHO cells, counter-screen for KCNQ1 potentiator project (AID 493006).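 As to activation: fluorescence ratio of max minus min over baseline after K+ and Tl+ depolarization.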 To be noted: parental CHO-K1 cells, FluxOR thallium flux, at 10 µM; active compounds read high. The method, boiled down:
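Material: parental CHO-K1 cells, FluxOR dye-loaded; Also added: Potassium/thallium depolarization pulse; Schedule: overnight 37 °C plating, 90 min dye, 20 min dark compound; Signal: kinetic FluxOR fluorescence, 10 s baseline, 110 s after stimulus.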
A general note: Counterscreens check selectivity or assay interference.
For the compound `OC[C@H]1O[C@H](OC[C@H]2O[C@H](OC[C@H]3O[C@H](O[C@]4(CO)O[C@H](CO)[C@@H](O)[C@@H]4O)[C@H](O)[C@@H](O)[C@@H]3O)[C@H](O)[C@@H](O)[C@H]2O)[C@H](O)[C@@H](O)[C@H]1O`, the result was inactive.

Consider `Cc1ccc(Cn2ncc3c(NN)ncnc32)cc1`, for which the result was inactive.

Consider `Cc1nn2c(NCc3ccccn3)cc(C(C)C)nc2c1-c1ccccc1`, for which the result was inactive.

With `Cn1cccc1/C=N/n1c(-c2ccc(C(C)(C)C)cc2)n[nH]c1=S`, the result was inactive.

For the compound `Cn1nc(SCC(=O)O)sc1=S`, the result was inactive.

Regarding `CCCCOC(=O)c1ccc(NC(=S)NC(=O)c2c(Cl)cnn2CC)cc1`, the activation was 208% (active).

For `O=C(Nc1nccs1)c1ccc(-c2ccc(F)c(Cl)c2)o1`, the result was inactive.

As for `CSC(=S)N/N=C/c1ccc(N(C)C)cc1`, the result was inactive.

With `COc1ccc(NC(=O)[C@@H]2CC=C[C@@H]3CCN(C4CCCCC4)C(=O)[C@@H]32)cc1`, the result was inactive.

With `O=C(O)c1ccccc1NS(=O)(=O)c1cccc(-n2sc3ccccc3c2=O)c1`, the activation is 154% (active).

`COc1ccc(OC)c(NC(=O)C(=O)NNC(=O)C23CC4CC(CC(C4)C2)C3)c1`: the activation was 404% (active).

With `COc1ccc(-c2csc(N(CCCN(C)C)C(=O)c3ccccc3Cl)n2)cc1`, the outcome was inactive.

Take `CCOC(=O)CSc1nc(C2CC2)cc(-c2ccc(F)cc2)c1C#N`: the activation was 166% (active).

For the compound `CCOC(=O)c1c(NS(C)(=O)=O)sc2c1CCC(C)C2` (stereo not given), the activation was 173% (active).

Take `CCn1nc(C)c(NC(=O)c2cnn3c(C(F)F)cc(-c4ccccc4)nc23)c1C`: the outcome was inactive.

As for `Oc1ccc(N=Nc2ccc3c(c2)OCCO3)c2ncccc12`, the activation is 310% (active).

Consider `CCc1ccc(S(=O)(=O)NC(=S)NC2CCCCC2)cc1`, for which the activation is 330% (active).

Take `O=C(NC(=S)Nc1nc2c(s1)CSc1ccccc1-2)c1ccccc1`: the activation is 170% (active).

`CCN(CC)C(=S)NC(=O)c1ccc(OC)c(Br)c1`: the activation is 209% (active).

As for `Fc1ccc(SCCc2ccncc2)cc1`, the outcome was inactive.

As for `CCOC(=O)c1ccc(Nc2nc(N3CCOCC3)nc(N3CCOCC3)n2)cc1`, the outcome was inactive.

On to `CCCSC(=S)c1c(C)[nH]n(-c2ccccc2)c1=O`, for which the activation is 352% (active).

Regarding `O=C(NC(=S)NCc1ccccc1)c1ccc(Br)o1`, the activation is 434% (active).

Regarding `Cc1ccc(-c2csc3ncnc(SCc4ccc(C(=O)O)cc4)c23)cc1`, the activation is 197% (active).

Turning to `CC(C)(C)CC(C)(C)NCC(O)COCCOc1ccc(Br)cc1` (stereo not given), the result was inactive.

With `Cc1ccnc(NC(=O)CNC(=O)c2ccc3c(c2)OCO3)c1`, the outcome was inactive.

Take `Cc1cc(C)n(-c2nc3ccccc3nc2N2CCN(C(=O)c3ccc(Cl)cc3)CC2)n1`: the result was inactive.

Take `CN(C)c1nc(=Nc2cccc(Cl)c2)ss1`: the activation is 312% (active).

Take `Nc1nonc1C(=O)NCCN=Cc1cc(Cc2ccccc2)cc(Br)c1O`: the result was inactive.

In the case of `C/C(=N/NC(=O)c1ccc(Br)o1)c1ccc(C)o1`, the outcome was inactive.

Regarding `Oc1c(Cl)cc(Cl)c2cccnc12`, the activation is 148% (active).

Regarding `Cc1onc(-c2ccccc2)c1C(=O)N1CCN(S(=O)(=O)c2ccc(OC(F)(F)F)cc2)CC1`, the result was inactive.

As to `Cc1cc(S(=O)(=O)N2CCOCC2)ccc1OCC(=O)Nc1ccc(Br)cc1F`, the result was inactive.

With `COCCNC(=O)CN(C)S(=O)(=O)c1ccc(Br)cc1`, the outcome was inactive.

Regarding `O=C(NC(=S)N1CCN(c2nc(-c3ccccc3)cs2)CC1)c1cncc(Br)c1`, the activation is 384% (active).

`Oc1c(N=NC(=S)Nc2ccccc2F)c2ccccc2n1Cc1ccc(F)cc1`: the outcome was inactive.

Take `Cc1ccc2sc(N(CCCN(C)C)C(=O)CCS(=O)(=O)c3ccccc3)nc2c1C`: the outcome was inactive.

Take `O=C(NC(=S)Nc1ccccc1N1CCCC1)c1cccs1`: the activation is 150% (active).

Regarding `S=c1nc(C2CC2)[nH]c2ccccc12`, the activation is 414% (active).

Regarding `CCn1ncc(Cl)c1C(=O)NC(=S)Nc1ccccc1Br`, the activation is 272% (active).
